In PMC9486889 (Japanese Journal of Clinical Oncology, 2022):

Columns and labels:
[1] = pre-clinical study, no reference given; cited from earlier work
[2] = test system: HDAC1; conditions: cited from earlier work
[3] = test system: relapsed or refractory non-Hodgkin's lymphoma; test: Anti-tumor activity; assay type: in vivo, Japanese patients
[4] = test system: HDAC10; conditions: cited from earlier work
[5] = Cardiovascular assessments; assay type: in vivo, Japanese patients
[6] = Plasma and urine pharmacokinetics, Cycle 1; assay type: in vivo, Japanese patients
Procedure, shortened: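 Oral 30 or 40 mg BIW. In Cycle 1, plasma was sampled on Days 1 and 25 from pre-dose to 72 h post-dose. Urine was collected in three 24-h intervals after the Day 1 and Day 25 doses. Parent drug and metabolites were measured by LC/MS–MS. The PK population received ≥1 Cycle 1 dose and had ≥1 measured post-dose concentration.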

[7] = 40 mg BIW cohort, seven patients
[8] = NHL other than ATL, 30 mg BIW, 5 patients
[9] = NHL other than ATL, 40 mg BIW, 3 patients

## Nc1cc(F)ccc1NC(=O)c1ccc(CNC(=O)/C=C/c2cccnc2)cc1 [HBI-8000, tucidinostat]
[1]
  Effect on cardiovascular system including changes in QTc prolongation: did not induce any effect
[2]
  Inhibition of HDAC activity: selectively inhibits
[3]; 30 mg BIW cohort
  Stable disease after the first cycle: three of six
[3]; 30 mg BIW cohort, six patients
  Disease control (CR + CRu + PR + SD): 66.7%
  ORR: 16.7%
[3]; 40 mg BIW cohort
  Objective response: five of seven
  Partial responders with adult T-cell leukemia-lymphoma: three
[3]; [7]
  Disease control (CR + CRu + PR + SD): 100%
  ORR: 71.4%
[3]; ATL, 30 mg BIW, 1 patient
  Best overall response: PR: 0 (0) n (%)
  Best overall response: SD: 1 (100) n (%)
  Disease control (CR, PR or SD): 1 (100) n (%)
  Objective response (CR or PR): 0 (0.0) n (%)
[3]; ATL, 40 mg BIW, 4 patients
  Best overall response: PR: 3 (75.0) n (%)
  Best overall response: SD: 1 (25.0) n (%)
  Disease control (CR, PR or SD): 4 (100) n (%)
  Objective response (CR or PR): 3 (75.0) n (%)
[3]; NHL other than ATL, 30 mg BIW cohort
  Objective response: 20%
[3]; [8]
  Best overall response: CR: 0 (0) n (%)
  Best overall response: CRu: 1 (20.0) n (%)
  Best overall response: PD: 2 (40.0) n (%)
  Best overall response: SD: 2 (40.0) n (%)
  Disease control (CR, CRu, PR or SD): 3 (60.0) n (%)
  Objective response (CR, CRu or PR): 1 (20.0) n (%)
[3]; NHL other than ATL, 40 mg BIW cohort
  Objective response: 66.7%
[3]; [9]
  Best overall response: CR: 1 (33.3) n (%)
  Best overall response: CRu: 1 (33.3) n (%)
  Best overall response: PD: 0 (0) n (%)
  Best overall response: SD: 1 (33.3) n (%)
  Disease control (CR, CRu, PR or SD): 3 (100) n (%)
  Objective response (CR, CRu or PR): 2 (66.7) n (%)
[3]; both cohorts
  Responses in patients with ATL: three out of five
[4]
  Inhibition of HDAC activity: selectively inhibits
[5]; 30 mg BIW cohort
  Absolute QTcF >450 ms: three
[5]; 40 mg BIW cohort
  QTcF increase of >30 ms from baseline: three
[5]; both cohorts
  Absolute QTcF prolonged to >500 ms: none
  QTcF increase >60 ms from baseline: none
[6]; 30 mg cohort
  Administered dose excreted unchanged in urine over the dosing interval, average: 25.3%
[6]; 40 mg cohort
  Administered dose excreted unchanged in urine over the dosing interval, average: 21.9%
[6]; human, plasma, oral, 40 mg, Mean t1/2, 30 and 40 mg, Days 1 and 25
  half-life: 17.1 to 21.6 h
[6]; human, plasma, po, 30 mg
  AUC(0-inf): 4000 ng·h/mL
[6]; human, plasma, po, 40 mg
  AUC(0-inf): 7160 ng·h/mL
[6]; human, plasma, po, 40 mg, Median tmax, single and repeat oral administration, 30 and 40 mg
  Tmax: 2.42 to 5 h
